What was measured:
Mus musculus [1] = experiment: Hepatotoxicity in Crlj:CD1(ICR) mouse assessed as change in plasma ALT level at 2000 mg/kg, po administered for 5 consecutive days measured 24 hrs post final dosing (reference value: 24 +/- 4 U/L); type: toxicity, organism-based; design: dose 2000 mg/kg, route oral; conditions: in vivo
Mus musculus [2] = experiment: Hepatotoxicity in Crlj:CD1(ICR) mouse assessed as change in plasma ALT level at 1000 mg/kg, po administered for 5 consecutive days measured 24 hrs post final dosing (reference value: 24 +/- 4 U/L); type: toxicity, organism-based; design: dose 1000 mg/kg, route oral; conditions: in vivo
Mus musculus [3] = experiment: Antiinflammatory activity in po dosed BALB/c mouse model of endotoxic shock assessed as inhibition of LPS-induced TNFalpha production administered 30 mins before LPS challenge measured after 60 mins by ELISA
Mus musculus [4] = experiment: Hepatotoxicity in Crlj:CD1(ICR) mouse assessed as change in plasma AST level at 500 mg/kg, po administered for 5 consecutive days measured 24 hrs post final dosing (reference value: 45 +/- 11 U/L); type: toxicity, organism-based; design: dose 500 mg/kg, route oral; conditions: in vivo
Mus musculus [5] = experiment: Hepatotoxicity in Crlj:CD1(ICR) mouse assessed as change in plasma AST level at 1000 mg/kg, po administered for 5 consecutive days measured 24 hrs post final dosing (reference value: 45 +/- 11 U/L); type: toxicity, organism-based; design: dose 1000 mg/kg, route oral; conditions: in vivo
Mus musculus [6] = experiment: Antiinflammatory activity in BALB/c mouse model of endotoxic shock assessed as inhibition of LPS-induced TNFalpha production at 50 mg/kg, po administered 30 mins before LPS challenge measured after 60 mins by ELISA; type: functional
Procedure, shortened: (§1)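 Male BALB/c mice, 8 weeks old, were dosed orally at 10 mL/kg. Controls received vehicle (27% hydroxypropyl-β-cyclodextrin, 10 mL/kg). LPS (1 mg/kg) was injected i.p. 30 min after dosing. Blood was taken 60 min after LPS, and serum was separated for TNF-α measurement.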

Mus musculus [7] = experiment: Hepatotoxicity in Crlj:CD1(ICR) mouse assessed as change in plasma AST level at 2000 mg/kg, po administered for 5 consecutive days measured 24 hrs post final dosing (reference value: 45 +/- 11 U/L); type: toxicity, organism-based; design: dose 2000 mg/kg, route oral; conditions: in vivo
[8] = Antiinflammatory activity in human whole blood cells assessed as inhibition of LPS-induced TNFalpha production after 4 hrs by time-resolved fluorescence assay; type: functional, cell-based
Procedure, shortened: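 Freshly drawn heparinized human whole blood was given compound diluted in human serum AB and preincubated 1 h at 37 °C. It was then stimulated with LPS (200 ng/mL, E. coli O111:B4) for 4 h at 37 °C. Supernatant TNF-α was read by homogeneous time-resolved fluorescence.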

[9] = biological target: Mitogen-activated protein kinase 14 (Homo sapiens, UniProt Q16539); experiment: Inhibition of human recombinant P38alpha-mediated ATF2 phosphorylation after 1 hr
Sequence of Mitogen-activated protein kinase 14 (Q16539 whole entry): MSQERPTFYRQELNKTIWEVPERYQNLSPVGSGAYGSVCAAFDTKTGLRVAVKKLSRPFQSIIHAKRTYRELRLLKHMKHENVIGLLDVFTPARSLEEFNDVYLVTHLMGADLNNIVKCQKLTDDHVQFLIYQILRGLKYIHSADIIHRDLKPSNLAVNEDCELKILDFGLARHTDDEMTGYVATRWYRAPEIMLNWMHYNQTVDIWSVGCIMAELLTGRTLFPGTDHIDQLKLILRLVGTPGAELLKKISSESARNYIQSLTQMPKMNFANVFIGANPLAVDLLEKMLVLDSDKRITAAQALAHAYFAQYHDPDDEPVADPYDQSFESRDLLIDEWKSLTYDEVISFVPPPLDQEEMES

Mus musculus [10] = experiment: Hepatotoxicity in Crlj:CD1(ICR) mouse assessed as change in plasma ALT level at 500 mg/kg, po administered for 5 consecutive days measured 24 hrs post final dosing (reference value: 24 +/- 4 U/L); type: toxicity, organism-based; design: dose 500 mg/kg, route oral; conditions: in vivo
Mus musculus [11] = experiment: Hepatotoxicity in Crlj:CD1(ICR) mouse assessed as change in plasma AST level at 500 to 1000 mg/kg, po administered for 5 consecutive days measured 24 hrs post final dosing; type: toxicity, organism-based; design: dose 500-1000 mg/kg, route oral; conditions: in vivo
Mus musculus [12] = experiment: Hepatotoxicity in Crlj:CD1(ICR) mouse assessed as change in plasma direct bilirubin level at 500 to 1000 mg/kg, po administered for 5 consecutive days measured 24 hrs post final dosing; type: toxicity, organism-based; design: dose 500-1000 mg/kg, route oral; conditions: in vivo
Mus musculus [13] = experiment: Hepatotoxicity in Crlj:CD1(ICR) mouse assessed as change in plasma total bilirubin level at 500 to 1000 mg/kg, po administered for 5 consecutive days measured 24 hrs post final dosing; type: toxicity, organism-based; design: dose 500-1000 mg/kg, route oral; conditions: in vivo
Mus musculus [14] = experiment: Antiinflammatory activity in BALB/c mouse model of endotoxic shock assessed as inhibition of LPS-induced TNFalpha production at 100 mg/kg, po administered 30 mins before LPS challenge measured after 60 mins by ELISA; type: functional; procedure, shortened: as §1

SMILES	IC50 [8]	IC50 [9]	other results
Cc1ccc(-n2nc(C(C)(C)C)cc2NC(=O)NCc2cc(F)ccc2Oc2ccnc(N3CCOCC3)n2)cc1	230 nM	4 nM	Activity (Mus musculus [1]): 28 U/L; Activity (Mus musculus [2]): 32 U/L; ED50 (Mus musculus [3]): 16 mg/kg; Activity (Mus musculus [4]): 42 U/L; Activity (Mus musculus [5]): 47 U/L; inhibition in vivo at 50 mg/kg (Mus musculus [6]): 84%; Activity (Mus musculus [7]): 46 U/L; Activity (Mus musculus [10]): 26 U/L
Cc1ccc(-n2nc(C(C)(C)C)cc2NC(=O)NCc2cc(F)cc(Cl)c2Oc2ccnc(N3CCOCC3)n2)cc1	110 nM	11 nM	
Cc1ccc(-n2nc(C(C)(C)C)cc2NC(=O)NCc2ccccc2O)cc1		1500 nM	
Cc1ccc(-n2nc(C(C)(C)C)cc2NC(=O)NCc2cc(C)ccc2Oc2ccnc(N3CCOCC3)n2)cc1	970 nM	13 nM	
Cc1ccc(-n2nc(C(C)(C)C)cc2NC(=O)NCc2ccccc2Oc2ccnc(N3CCOCC3)n2)cc1	720 nM	12 nM	inhibition in vivo at 50 mg/kg (Mus musculus [6]): 65%
Cc1ccc(-n2nc(C(C)(C)C)cc2NC(=O)Nc2ccc(OCCN3CCOCC3)c3ccccc23)cc1 [DORAMAPIMOD]	600 nM		Activity (Mus musculus [11]): Toxic; Activity (Mus musculus [12]): Toxic; Activity (Mus musculus [13]): Toxic; inhibition in vivo at 50 mg/kg (Mus musculus [6]): 82%
Cc1ccc(-n2nc(C(C)(C)C)cc2NC(=O)NCc2cc(F)cc(C)c2Oc2ccnc(N3CCOCC3)n2)cc1		14 nM	
Cc1ccc(-n2nc(C(C)(C)C)cc2NC(=O)NCc2ccccc2Oc2ccnc(N3CCCCC3)n2)cc1		13 nM	
Cc1ccc(-n2nc(C(C)(C)C)cc2NC(=O)NCc2ccccc2Oc2ccnc(Cl)n2)cc1		20 nM	
Cc1ccc(-n2nc(C(C)(C)C)cc2NC(=O)NCc2cc(F)cc(F)c2Oc2ccnc(N3CCOCC3)n2)cc1	48 nM	3 nM	
Cc1ccc(-n2nc(C(C)(C)C)cc2NC(=O)NCc2cc(Cl)ccc2Oc2ccnc(N3CCOCC3)n2)cc1	190 nM	5 nM	inhibition in vivo at 100 mg/kg (Mus musculus [14]): 81%
Cc1ccc(-n2nc(C(C)(C)C)cc2NC(=O)NCc2cc(C(F)(F)F)ccc2Oc2ccnc(N3CCOCC3)n2)cc1	> 10000 nM	35 nM	
